We go through twelve compounds from ChEMBL document CHEMBL1149761, “New triazole and triazolothiadiazine derivatives as possible antimicrobial agents” (2008).

One assay relates to Micrococcus luteus. The assay can be described thus: Antibacterial activity against Micrococcus luteus NRLL B-4375 by microdilution broth susceptibility assay. Format: functional. A general note: Dilution methods test growth across graded concentrations, often in twofold steps.
The subject of a further assay is Salmonella typhimurium. The experiment in a line: Antibacterial activity against Salmonella Typhimurium NRRL B-4420 by microdilution broth susceptibility assay. In kind it is functional, Salmonella enterica subsp. enterica serovar Typhimurium. The note with it: Salmonella enterica.
Another assay deals with Staphylococcus aureus. The experiment in a line: Antibacterial activity against Staphylococcus aureus NRRL B-767 by microdilution broth susceptibility assay. In kind it is functional.
The next assay deals with Bacillus cereus. The experiment in a line: Antibacterial activity against Bacillus cereus NRRL B-3711 by microdilution broth susceptibility assay. In kind it is functional.
In a further assay the test system is Escherichia coli. The experiment in a line: Antibacterial activity against Escherichia coli NRRL B-3704 by microdilution broth susceptibility assay. In kind it is functional.
A further assay deals with Proteus vulgaris. The experiment in a line: Antibacterial activity against Proteus vulgaris NRRL B-123 by microdilution broth susceptibility assay. Format: functional.
The subject of a further assay is Candida albicans. The assay can be described thus: Antifungal activity against Candida albicans isolate by broth dilution antifungal susceptibility test. In kind it is functional. In outline: (§1)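 Clinical Candida isolates obtained from Osmangazi University, Faculty of Medicine. Tested by the microbroth dilution method alongside bacterial strains.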
A further assay deals with Nakaseomyces glabratus. The assay can be described thus: Antifungal activity against Candida glabrata isolate by broth dilution antifungal susceptibility test. Format: functional. In outline: as §1

In brackets after ≈: the same amount, converted by molar mass.

With `CN(C)c1ccc(/C=N/n2c(Cc3c[nH]c4ccccc34)n[nH]c2=S)cc1`, the MIC – broadly, the lowest concentration found to suppress growth – is 125 µg/mL (≈ 332 µM) in the assay on Micrococcus luteus; 62.5 µg/mL (≈ 166 µM) with Salmonella typhimurium; 250 µg/mL (≈ 664 µM) in the assay with Staphylococcus aureus; 125 µg/mL (≈ 332 µM) against Bacillus cereus; 125 µg/mL (≈ 332 µM) in the assay on Escherichia coli; 125 µg/mL (≈ 332 µM) in the assay on Proteus vulgaris. In addition, the MIC against Candida albicans and against Nakaseomyces glabratus was 250 µg/mL (≈ 664 µM) throughout.
`Clc1ccc(C2=Nn3c(Cc4c[nH]c5ccccc45)nnc3SC2)cc1`: the MIC is 62.5 µg/mL (≈ 165 µM) in the assay on Micrococcus luteus; 125 µg/mL (≈ 329 µM) in the assay with Salmonella typhimurium; 125 µg/mL (≈ 329 µM) against Staphylococcus aureus; 125 µg/mL (≈ 329 µM) against Bacillus cereus; 125 µg/mL (≈ 329 µM) against Escherichia coli; 250 µg/mL (≈ 658 µM) with Proteus vulgaris. Besides, the figures for the MIC against Candida albicans and in the assay with Nakaseomyces glabratus were 125 µg/mL (≈ 329 µM) and 250 µg/mL (≈ 658 µM), respectively.
Regarding `S=c1[nH]nc(Cc2c[nH]c3ccccc23)n1/N=C/c1ccccc1`, the MIC with Micrococcus luteus is 250 µg/mL (≈ 750 µM); with Salmonella typhimurium it was 62.5 µg/mL (≈ 187 µM); with Staphylococcus aureus, 125 µg/mL (≈ 375 µM); in the assay with Bacillus cereus, 250 µg/mL (≈ 750 µM); in the assay with Escherichia coli it was 125 µg/mL (≈ 375 µM); in the assay with Proteus vulgaris, 62.5 µg/mL (≈ 187 µM). Further, the MIC against Candida albicans and against Nakaseomyces glabratus was 125 µg/mL (≈ 375 µM) throughout.
In the case of `c1ccc(C2=Nn3c(Cc4c[nH]c5ccccc45)nnc3SC2)cc1`, the MIC with Micrococcus luteus is 62.5 µg/mL (≈ 181 µM); with Salmonella typhimurium, 62.5 µg/mL (≈ 181 µM); against Staphylococcus aureus, 62.5 µg/mL (≈ 181 µM); against Bacillus cereus, 125 µg/mL (≈ 362 µM); with Escherichia coli it was 250 µg/mL (≈ 724 µM); in the assay on Proteus vulgaris, 62.5 µg/mL (≈ 181 µM). For the same compound, the MIC with Candida albicans and against Nakaseomyces glabratus was 125 µg/mL (≈ 362 µM) throughout.
Take `O=C(N[C@H](CO)[C@H](O)c1ccc([N+](=O)[O-])cc1)C(Cl)Cl` [CHLORAMPHENICOL]: the MIC with Micrococcus luteus stood at 1.95 µg/mL (≈ 6.03 µM); against Salmonella typhimurium it was 0.97 µg/mL (≈ 3 µM); in the assay with Staphylococcus aureus it was 62.5 µg/mL (≈ 193 µM); with Bacillus cereus it was 125 µg/mL (≈ 387 µM); in the assay on Escherichia coli it was 62.5 µg/mL (≈ 193 µM); with Proteus vulgaris, 0.97 µg/mL (≈ 3 µM).
Regarding `S=c1[nH]nc(Cc2c[nH]c3ccccc23)n1/N=C/c1ccc(Cl)cc1`, the MIC was 62.5 µg/mL (≈ 170 µM) against Micrococcus luteus; 62.5 µg/mL (≈ 170 µM) against Salmonella typhimurium; 125 µg/mL (≈ 340 µM) in the assay on Staphylococcus aureus; 250 µg/mL (≈ 680 µM) in the assay on Bacillus cereus; 125 µg/mL (≈ 340 µM) in the assay with Escherichia coli; 125 µg/mL (≈ 340 µM) against Proteus vulgaris. The MIC came out at 125 µg/mL (≈ 340 µM) with Candida albicans and 250 µg/mL (≈ 680 µM) against Nakaseomyces glabratus.
Turning to `Cc1ccc(/C=N/n2c(Cc3c[nH]c4ccccc34)n[nH]c2=S)cc1`, the MIC in the assay on Micrococcus luteus worked out at 62.5 µg/mL (≈ 180 µM); in the assay on Salmonella typhimurium, 125 µg/mL (≈ 360 µM); with Staphylococcus aureus it was 125 µg/mL (≈ 360 µM); against Bacillus cereus, 125 µg/mL (≈ 360 µM); in the assay with Escherichia coli it was 250 µg/mL (≈ 720 µM); in the assay on Proteus vulgaris, 62.5 µg/mL (≈ 180 µM). For the same compound, the figures for the MIC in the assay with Candida albicans and with Nakaseomyces glabratus were 250 µg/mL (≈ 720 µM) and 125 µg/mL (≈ 360 µM), respectively.
Regarding `Cc1ccc(C2=Nn3c(Cc4c[nH]c5ccccc45)nnc3SC2)cc1`, the MIC with Micrococcus luteus was 62.5 µg/mL (≈ 174 µM); with Salmonella typhimurium it was 62.5 µg/mL (≈ 174 µM); against Staphylococcus aureus, 125 µg/mL (≈ 348 µM); against Bacillus cereus, 250 µg/mL (≈ 695 µM); in the assay on Escherichia coli, 125 µg/mL (≈ 348 µM); against Proteus vulgaris it was 125 µg/mL (≈ 348 µM). Further, the MIC in the assay with Candida albicans is 250 µg/mL (≈ 695 µM); in the assay with Nakaseomyces glabratus, 62.5 µg/mL (≈ 174 µM).
With `CN(C)c1ccc(C2=Nn3c(Cc4c[nH]c5ccccc45)nnc3SC2)cc1`, the MIC is 62.5 µg/mL (≈ 161 µM) against Micrococcus luteus; 12.5 µg/mL (≈ 32.2 µM) against Salmonella typhimurium; 250 µg/mL (≈ 644 µM) in the assay with Staphylococcus aureus; 125 µg/mL (≈ 322 µM) against Bacillus cereus; 125 µg/mL (≈ 322 µM) in the assay on Escherichia coli; 125 µg/mL (≈ 322 µM) with Proteus vulgaris. Besides, the MIC in the assay with Candida albicans amounted to 125 µg/mL (≈ 322 µM); with Nakaseomyces glabratus, 250 µg/mL (≈ 644 µM).
`O=[N+]([O-])c1ccc(C2=Nn3c(Cc4c[nH]c5ccccc45)nnc3SC2)cc1`: the MIC in the assay on Micrococcus luteus stood at 125 µg/mL (≈ 320 µM); in the assay with Salmonella typhimurium it was 250 µg/mL (≈ 640 µM); in the assay with Staphylococcus aureus it was 125 µg/mL (≈ 320 µM); against Bacillus cereus, 250 µg/mL (≈ 640 µM); in the assay on Escherichia coli it was 125 µg/mL (≈ 320 µM); in the assay on Proteus vulgaris, 125 µg/mL (≈ 320 µM). The MIC in the assay with Candida albicans and in the assay with Nakaseomyces glabratus was 125 µg/mL (≈ 320 µM) each time.
As to `CC(=O)N1CCN(c2ccc(OCC3COC(Cn4ccnc4)(c4ccc(Cl)cc4Cl)O3)cc2)CC1` (stereo not drawn) [KETOCONAZOLE], the MIC in the assay on Candida albicans and against Nakaseomyces glabratus was 62.5 µg/mL (≈ 118 µM) throughout.
In the case of `O=[N+]([O-])c1ccc(/C=N/n2c(Cc3c[nH]c4ccccc34)n[nH]c2=S)cc1`, the MIC was found to be 125 µg/mL (≈ 330 µM) with Micrococcus luteus; 125 µg/mL (≈ 330 µM) against Salmonella typhimurium; 250 µg/mL (≈ 661 µM) with Staphylococcus aureus; 250 µg/mL (≈ 661 µM) with Bacillus cereus; 125 µg/mL (≈ 330 µM) against Escherichia coli; 125 µg/mL (≈ 330 µM) in the assay with Proteus vulgaris. The MIC against Candida albicans and in the assay with Nakaseomyces glabratus was 125 µg/mL (≈ 330 µM) in each case.
